Screening results deposited in PubChem by several laboratories.
S1P1 ag-PAM: activates or potentiates agonism at human S1P1 receptor; 0.57% of 56,000 active; S1P1 CRE-bla cells, forskolin, beta-lactamase FRET, potentiator mode; S1P1 agonist co-added at EC20, 2 nM; 100% = saturating reference agonist, 0% = basal; activation, % at 9.5 µM;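 active = activation above a cutoff set at the mean activation of all tested compounds plus 3 SD, cut at about 54% in these data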;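 also: forskolin at 4 µM as EC80 and the EC20 agonist is SEW2871; 100% = SEW2871 at its EC100 plus forskolin at EC80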
S1P3 agonist: activates the human S1P3 receptor. 0.1% of 60,000 active. activation, % at 4.5 µM. S1P3 NFAT-BLA reporter cells, agonism, FRET ratio; relative to 1 µM S1P, basal subtracted. Q99500;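 active = activation above the screen-wide mean plus 3 SD, cut at about 4.5% in these data, passing the limit was not always enough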
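Measure – % activation relative to 1 µM S1P (100%), per plate · System – stable CHO line with human S1P3, Gα16, NFAT-BLA reporter · Timing – cells plated overnight, compound 4 h 37 °C, substrate 2 h RT · Technique – fluorescent BLA substrate, ex 405 nm, em 460/535 nm ratio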
M1 agonist: agonists of M1 muscarinic receptor; AID 626; B-score at 10 µM; 3% of 64,000 active; CHO-M1 cells, Fluo-4 calcium fluorescence, agonist mode; active compounds read high;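 active = fluorescence rise, raw or as B-score row- and column-corrected plate score, outside the 99.7% band of its plate's samples, either direction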
D1 allo mod: allosteric modulators of human D1 dopamine receptor | P21728 | B-score at 10 µM | 5.9% of 58,000 active | HEK293 D1, CRE-luciferase, dopamine EC30 potentiation; actives deviate in either direction;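 active = luminescence count or its row- and column-corrected plate score outside the 99.7% band of the plate's sample wells, on either side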
TNAP act DEA: activates human TNAP at intermediate phosphate acceptor concentration; activation factor at 20 µM; P05186; 64,000 tested, under 10 active; AID 813; purified TNAP, CDP-star luminescence, 100 mM DEA, 30 min; active compounds read high; scale: 0 levamisole-inhibited, 1 vehicle-only enzyme;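 active = activation factor of at least 2 at 20 µM, relative to controls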
M1 antagonist: M1 muscarinic receptor (rat) antagonism; P08482; CHO-M1 cells, Fluo-4 calcium, ACh EC80 antagonist mode; active compounds read low; B-score at 10 µM; 3.4% of 64,000 active; AID 628;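 active = calcium fluorescence response, raw or row-and-column corrected B-score, differing from the plate sample mean either way at a set confidence level, mostly lower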
M1 agonist conf: rat M1 muscarinic agonism, confirmation | shares compounds with M1 agonist | CHO-M1 cells, Fluo-4 calcium fluorescence, agonist mode; actives lie on both sides | fluorescence change (max-min) at 10 µM | 19% of 1,700 active | AID 1488;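 active = fluorescence change differs from the solvent-only DMSO control mean at a set confidence level in both duplicate runs; inconclusive = differs from solvent-only control mean in just one of two runs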;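 also: an EC20 dose of acetylcholine follows compound addition during the same imaging run; raw fluorescence intensity difference in instrument units with no normalization to controls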
M4 ag counter: counter-screen for M1 agonists: activity at rat M4 receptor | shares compounds with M1 agonist | CHO M4/Gqi5 cells, Fluo-4 calcium fluorescence, agonist mode; actives lie on both sides | fluorescence change (max-min) at 10 µM | 9% of 1,700 active | AID 1741;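 active = fluorescence change differing from the plate's solvent-only control wells at 99.7% confidence in both duplicates, whether higher or lower; inconclusive = differs from solvent controls in only one of two duplicates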
Target sequence (P08485 whole entry, looked up): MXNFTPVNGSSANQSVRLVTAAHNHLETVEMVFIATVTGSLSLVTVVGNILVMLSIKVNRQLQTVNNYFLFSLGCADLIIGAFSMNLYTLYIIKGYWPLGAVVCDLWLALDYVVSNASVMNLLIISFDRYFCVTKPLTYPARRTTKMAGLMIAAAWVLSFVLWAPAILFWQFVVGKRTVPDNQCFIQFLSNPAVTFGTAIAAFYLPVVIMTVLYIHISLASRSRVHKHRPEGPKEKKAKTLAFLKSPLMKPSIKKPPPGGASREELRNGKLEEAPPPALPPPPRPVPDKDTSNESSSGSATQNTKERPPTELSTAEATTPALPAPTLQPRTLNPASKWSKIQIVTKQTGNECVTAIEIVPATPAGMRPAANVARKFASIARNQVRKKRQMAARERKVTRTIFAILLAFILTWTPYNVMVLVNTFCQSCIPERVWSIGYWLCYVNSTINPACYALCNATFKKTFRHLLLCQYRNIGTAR
Numbers without * were called inactive; ? = inconclusive; · = not tested or not shown. This is a sample that favours compounds with a hit; in the whole collection about 11% have one here.

SMILES	S1P1 ag-PAM	S1P3 agonist	M1 agonist	D1 allo mod	TNAP act DEA	M1 antagonist	M1 agonist conf	M4 ag counter
CCCCc1nc(N2CCOCC2)c(C#N)c2c1COC(C)(C)C2	2	-1	4.5*	·	0.9	0.066	?	-28
COc1cc2c(cc1OC)C(COc1ccc(F)cc1)N(C(=O)c1ccco1)CC2 (stereo not given)	·	·	7.9*	0.89	1	-1.2	-2.1	-15
CCOC(=O)N1CCN(C(=O)CSc2nnc(Cc3ccccc3)o2)CC1	-8	0	-2.4	-0.95	0.9	0.28	·	·
CC1(C)Cc2ccccc2-c2nc(NCCCO)n(-c3ccccc3)c(=O)c21	-2	2	-0.0028	1.2	1	-0.14	·	·
O=C(Nc1cccnc1)C1CC(c2ccc(Cl)c(Cl)c2)=NO1 (stereo not given)	-19	0	-2.6*	·	0.9	0.63	-10	-39
Cc1c(Cl)cccc1NC(=O)c1cc(C2CC2)on1	23	-1	-0.065	0.25	0.9	-0.077	·	·
CCCc1nc(SCC(=O)N2CCN(c3ccccc3)CC2)c2c(=O)n(C)c(=O)n(C)c2n1	14	0	7.2*	-1.6	0.9	-8.1*	-10	-59
Nc1c(N2CCCC2)cc(Cl)c2nonc12	10	0	4.2*	0.026	0.9	-0.51	8.6	-43
COC(=O)/C=c1/sc2n(c1=O)CCN=2	-6	-1	-0.36	-0.15	1	0.2	·	·
CCc1[nH]nc2c1C(c1cccnc1)C(C#N)=C(N)O2 (stereo not given)	-16	-1	0.64	0.7	0.9	0.012	·	·
Cn1c(=O)[nH]c(=O)c2c1nc(Br)n2CCC(=O)c1ccccc1	-11	0	0.073	1.8	0.9	-0.41	·	·
COc1ccc(-n2c(O)c(/C=N/n3cnnc3)c3ccccc3c2=O)cc1	24	1	15*	1.5	1	-0.43	164*	138
CCOC(=O)CSc1nc(C)c2cc(OC)ccc2n1	-1	0	1.8	-0.047	0.9	0.48	·	·
O=C(CN(Cc1ccco1)C(=O)CNS(=O)(=O)c1ccc(F)cc1)NCCc1ccccc1	-3	0	2.5*	-1.1	1	-0.96	?	?
COc1ccc(Nc2ccnc3ccccc23)cc1	50	-1	14*	-3.7*	1	-2*	63	-21
COc1cc(NC(=O)C2CC(=O)NC3=C2C(=O)CC(C)(C)C3)c(OC)cc1Cl (stereo not given)	-22	0	16*	·	1	-0.082	-2.8	-47
CCOC(=O)c1[nH]cc(-c2ccccc2)c1N1CCOCC1	12	0	0.18	-1	0.8	0.00049	·	·
CC12CC(NC(=O)N1c1cccc(C(=O)NCc3ccc4c(c3)OCO4)c1)c1cc(Cl)ccc1O2 (stereo not given)	·	·	2.2*	-0.041	0.6	-0.72	?	-50
COc1cc2c(cc1NC(=O)CN1C(=O)NC3(CCc4ccccc43)C1=O)oc1ccccc12 (stereo not given)	-8	-1	-0.12	·	1	-1.6	·	·
O=C(C1CCCN(S(=O)(=O)c2cccc3nsnc23)C1)N1CCN(c2ccccn2)CC1 (stereo not given)	13	0	3.1*	-0.036	0.9	-1.4	-7.6	-20
c1ccc(Nc2nc(N3CCCCC3)nc(N3CCNCC3)n2)cc1	·	0	11*	0.86	0.9	0.039	-10	-23
CC(=O)C1=C(O)C(=O)N(Cc2ccco2)C1c1ccccc1 (stereo not given)	16	-1	-0.0092	-0.54	1	1.1	·	·
CC1(c2ccc3noc(-c4ccccc4)c3c2)OCCO1	-16	0	-0.02	3	0.9	0.27	·	·
C=CCc1ccccc1OCC(O)CN1CCN(c2ccc(C)cc2)CC1 (stereo not given)	-8	-1	-0.065	·	1	0.66	·	·
COc1ccccc1CNC(=O)CSc1nc2nc(C)cc(C)n2n1	·	·	-0.38	-1.5	0.9	1.6	·	·
